Key:
centrosomes [1] = experiment: centrosome amplification in cells; type: cell-based; details: fig. S1
p53 = experiment: Western blot of p53 in RPE1 cells; type: cell-based, human; details: RPE1, without genotoxic stress
[2] = test system: RPE1 human retinal pigment epithelial cells; experiment: RPE1 passaging assay and flow cytometry; type: cell-based
Outline: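 RPE1 cells passaged with inhibitor added on day 0 and washed out on day 8; proliferation followed over serial passages. Data are means ± SD, N = 2.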

[3] = target: T1, Polo-like kinase 4 (Plk4) (Homo sapiens, UniProt O00444); experiment: Plk4 inhibition in vitro; type: biochemical; details: read-out: inhibition constant (Ki)
T1 sequence (O00444 1-970): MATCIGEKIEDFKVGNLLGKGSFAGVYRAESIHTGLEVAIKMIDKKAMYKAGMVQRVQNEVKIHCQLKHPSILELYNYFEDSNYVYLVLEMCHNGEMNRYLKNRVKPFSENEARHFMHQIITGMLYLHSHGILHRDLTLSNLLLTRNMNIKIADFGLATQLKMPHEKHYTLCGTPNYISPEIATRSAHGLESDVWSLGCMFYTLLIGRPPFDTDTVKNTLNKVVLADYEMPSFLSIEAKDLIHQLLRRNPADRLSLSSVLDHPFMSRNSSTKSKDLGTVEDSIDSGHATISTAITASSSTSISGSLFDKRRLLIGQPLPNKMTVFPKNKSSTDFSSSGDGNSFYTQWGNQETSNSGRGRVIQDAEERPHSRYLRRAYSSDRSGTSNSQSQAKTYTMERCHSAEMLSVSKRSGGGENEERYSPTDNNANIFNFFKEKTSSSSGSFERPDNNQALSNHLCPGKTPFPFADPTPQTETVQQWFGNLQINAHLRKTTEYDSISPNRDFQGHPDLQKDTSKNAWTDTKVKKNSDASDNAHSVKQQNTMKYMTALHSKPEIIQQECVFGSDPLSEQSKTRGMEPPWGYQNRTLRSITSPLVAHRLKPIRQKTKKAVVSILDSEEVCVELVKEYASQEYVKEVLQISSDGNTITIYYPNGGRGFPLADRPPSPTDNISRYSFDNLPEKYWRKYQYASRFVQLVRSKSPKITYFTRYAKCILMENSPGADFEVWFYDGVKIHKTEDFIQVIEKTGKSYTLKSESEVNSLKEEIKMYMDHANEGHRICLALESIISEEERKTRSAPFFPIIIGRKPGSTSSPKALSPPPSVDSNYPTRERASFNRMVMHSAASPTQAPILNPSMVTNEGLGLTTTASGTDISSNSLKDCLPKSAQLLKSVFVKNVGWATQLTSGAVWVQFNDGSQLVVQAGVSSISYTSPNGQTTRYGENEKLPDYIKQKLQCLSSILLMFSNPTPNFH

centrosomes [4] = experiment: centrosome depletion; type: cell-based; details: cellular activity
NIH/3T3 cells = experiment: mitotic duration by imaging, NIH/3T3; type: cell-based, mouse; details: centrosome-less NIH/3T3 cells
[5] = test system: NIH/3T3 cells induced to overexpress Plk4-GFP; experiment: centriole amplification in cells overexpressing wild-type or G95L Plk4-GFP; type: cell-based, mouse
g-H2A.X foci = g-H2A.X foci in RPE1 nuclei; type: cell-based, human; details: RPE1 treated cells
Outline: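 γ-H2A.X foci, marking double-strand DNA breaks, counted in nuclei of treated RPE1 cells. Values are means ± SD, N = 3.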

[6] = test system: multiciliated Xenopus epithelial cells; experiment: centriole number in multiciliated Xenopus epithelial cells; type: cell-based
HeLa cells = experiment: mitotic duration by imaging, HeLa; type: cell-based, human; details: centrosome-less HeLa cells
[7] = test system: RPE1 cells expressing G95L Plk4; experiment: RPE1 Plk4 G95L knock-in cells, centrosome number and passaging; type: cell-based, human; details: RPE1, both endogenous PLK4 alleles G95L
[8] = test system: RPE1 cells coexpressing centrin-GFP and H2B-RFP; experiment: RPE1 lineage analysis by live-cell imaging; type: cell-based, human; details: acute treatment
Outline: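 RPE1 cells coexpressing centrin-GFP and H2B-RFP filmed after inhibitor addition. Both GFP and RFP channels were imaged at first to count centrosomes and follow mother-cell mitosis. Daughter fate was then tracked with RFP only. Arrest was scored as failure to enter mitosis within 48 hours of cell birth, and the percentage arresting per generation was reported; N = 2.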

[9] = test system: HeLa human cervical carcinoma cells; experiment: centriole/centrosome depletion and washout in HeLa cells; type: cell-based
Outline: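 HeLa cells under continuous treatment scored for foci carrying centriolar and pericentriolar markers at each round of division. Cells were imaged 7 days after inhibitor addition and again 10 days after washout.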

COc1ccc2c(c1)[C@]1(C[C@H]1c1ccc3c(/C=C/c4ccc(CN5C[C@@H](C)O[C@@H](C)C5)cc4)n[nH]c3c1)C(=O)N2 [CFI-400945]
effect on centrosome number (centrosomes [1]): induces centrosome amplification

CCOc1cc(C(C)(C)C)ccc1C1=N[C@@](C)(c2ccc(Cl)cc2)[C@@](C)(c2ccc(Cl)cc2)N1C(=O)N1CCN(CCCS(C)(=O)=O)CC1 [R7112, reference compound]
effect on p53 levels (p53): raised p53 levels | proliferation after washout ([2]; RPE1, addition day 0, washout day 8): resumption of proliferation

COc1c(Nc2cc(C)[nH]n2)nc(Sc2ccc(S(=O)(=O)Cc3cccc([N+](=O)[O-])c3F)cc2F)nc1N1CCCCC1 [centrinone-B]
Ki [3]: 0.6 nM | centrosome depletion at (concentration) (centrosomes [4]): 500 nM

COc1c(Nc2cc(C)[nH]n2)nc(Sc2ccc(S(=O)(=O)Cc3cccc([N+](=O)[O-])c3F)cc2F)nc1N1CCOCC1 [centrinone]
increase of mitotic duration (NIH/3T3 cells): ~20 min | effect on centriole amplification [5]: blocked centriole amplification | g-H2A.X foci abundance (g-H2A.X foci): not more abundant | effect on centriole number [6]: reduced centriole number | increase of mitotic duration (HeLa cells): ~1 h | centrosome depletion at (concentration) (centrosomes [4]): 100 nM | effect on cell cycle ([2]; RPE1, 12-day passaging assay and flow cytometry): cell cycle arrest in G1 | centrosome loss or proliferation arrest [7]: did not lead to centrosome loss or proliferation arrest | fraction of progeny arrested ([8]; one-centrosome progeny of pioneer one-centrosome mothers): 25.5% | fraction of progeny arrested ([8]; progeny of pioneer zero-centrosome mothers): 70% | fraction of progeny arrested ([8]; zero-centrosome progeny of pioneer one-centrosome mothers): 33.0% | reversibility of centriole loss ([9]; 10 days after washout): fully reversible | effect on centriolar and pericentriolar material foci ([9]; at each round of cell division): progressive reduction
